Data set [1] is described as follows: folding enthalpy; higher = less favourable; fluorescence melt of hairpins on a sequencing array, two-state fit. To be noted: sodium 0.088 M. The procedure, abridged:
(§1)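 With Cy3 and quencher oligos annealed, library hairpins on a sequenced MiSeq flow cell were imaged for Cy3 fluorescence in 50 mM Na-HEPES pH 8.0, 25 mM NaCl, in 2.5 °C steps up to 60 °C. Melting temperature and folding enthalpy were derived from bootstrapped two-state fits of signals normalised to pre-quench Cy3 and to control constructs. Four replicates were combined by inverse variance, with fitted temperatures raised by 9.35 °C to match UV melts.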

Data set [2] is described as follows: melting temperature; fluorescence melt of hairpins on a sequencing array, two-state fit, raised by 9.35 °C to match UV melts. To be noted: sodium 0.088 M. The procedure, abridged:
as §1

Consider GAAGCCGAAAGGCCGTTC ((((((....)))..))), for which, in data set [1], the folding enthalpy was -6.55 kcal/mol. For the same sequence, in data set [2], the Tm is 26.6 °C.

For GCTGTATCGAAAGATAGC (((..(((....)))))), in data set [1], the folding enthalpy is -18.4 kcal/mol. In addition, the Tm in data set [2] is 33.7 °C.

As to GGAGGTCGAAAGACTCC (((.(((....)))))), in data set [1], the folding enthalpy was -21.3 kcal/mol. Moreover, the Tm in data set [2] came to 51.1 °C.

Consider GTAGTCGGAAACGACTAC (((((((....))))))), for which, in data set [1], the folding enthalpy is -41.2 kcal/mol. Also, the Tm in data set [2] was 64.8 °C.

GGGTTTGGAAACGAACCC (((((.(....).))))): the folding enthalpy in data set [1] was -59.2 kcal/mol. Further, the Tm in data set [2] worked out at 52.3 °C.

Take GGGTGGCGAAAGCCCCC (((.(((....)))))): the folding enthalpy in data set [1] was -17.3 kcal/mol. In data set [2], the Tm was 66.9 °C.

Consider GATCCCCGAGGGATC ((((((...)))))), for which the folding enthalpy in data set [1] is -31.8 kcal/mol. For the same sequence, in data set [2], the Tm is 62 °C.

As for GCACACGAAAGTGATGC ((((((....))).))), the folding enthalpy in data set [1] was -33.1 kcal/mol. The Tm in data set [2] amounted to 54.5 °C.

As for GATTGGGGAAACCCAACC (.(((((....))))).), the folding enthalpy in data set [1] is -14.5 kcal/mol. In data set [2], the Tm was found to be 36.7 °C.

Regarding GGGAGCGAAAGCTTCCC ((((((....))).))), in data set [1], the folding enthalpy is -20.5 kcal/mol. In data set [2], the Tm amounted to 61.7 °C.

Regarding GTGCGCGGAAACGTGCAC ((((.((....)).)))), in data set [1], the folding enthalpy was -35.4 kcal/mol. Further, the Tm in data set [2] was 67.5 °C.

CGGGCGGAAACGCTCCG ((((((....))).))): the folding enthalpy in data set [1] was -26.4 kcal/mol. In data set [2], the Tm is 54.2 °C.

As for GGATAGTCGAAAGACTCC (((..(((....)))))), the folding enthalpy in data set [1] is -13.6 kcal/mol. The Tm in data set [2] came to 33.1 °C.

As to GGCTGCGGAAACACAGCC (((((.(....).))))), the folding enthalpy in data set [1] is -42 kcal/mol. In data set [2], the Tm was 56 °C.

On to GTAGCAGGAAACTACTAC ((((.((....)).)))), for which the folding enthalpy in data set [1] is -24.4 kcal/mol. The Tm in data set [2] is 35 °C.

With GCTTGCGAAAGCAGTAGC ((((((....)))..))), in data set [1], the folding enthalpy was -17.8 kcal/mol. The Tm in data set [2] came out at 45.7 °C.

For GTTTGGGGAAACCTGAAC (((..((....))..))), the folding enthalpy in data set [1] was -16 kcal/mol. Besides, the Tm in data set [2] stood at 32 °C.

As for GCGATCCCGAAAGGGCGC (((..(((....)))))), in data set [1], the folding enthalpy was -20.6 kcal/mol. Further, the Tm in data set [2] was 56.3 °C.

As to GCGCGGCGAAAGCCTGGC ((..(((....)))..)), the folding enthalpy in data set [1] is -15.3 kcal/mol. Moreover, in data set [2], the Tm worked out at 47.9 °C.

In the case of GATCCGCACTCGGATC ((((((....)))))), in data set [1], the folding enthalpy was -41 kcal/mol. For the same sequence, the Tm in data set [2] was 56.5 °C.

As to GATCTTCAGAAGATC ((((((...)))))), the folding enthalpy in data set [1] is -35.9 kcal/mol. Moreover, the Tm in data set [2] came out at 40.3 °C.

On to GATCTAACGTAGATC ((((((...)))))), for which the folding enthalpy in data set [1] is -24.5 kcal/mol. In addition, in data set [2], the Tm came out at 36.1 °C.

Turning to GTGATCGAAAGATCACAC ((((((....)))..))), in data set [1], the folding enthalpy was -14.1 kcal/mol. The Tm in data set [2] was found to be 67.3 °C.

For the sequence GATCGTTAGACGATC ((((((...)))))), in data set [1], the folding enthalpy was -34.8 kcal/mol. Also, in data set [2], the Tm turned out to be 52.9 °C.

GCTGTGCGAAAGCACTGC ((.((((....)))).)): the folding enthalpy in data set [1] was -24.1 kcal/mol. The Tm in data set [2] came to 68.1 °C.

GGTAAAGGAAACCTTACC (((((.(....).))))): the folding enthalpy in data set [1] was -22 kcal/mol. Moreover, the Tm in data set [2] is 35.5 °C.

Regarding GATCCGCTGACGGATC ((((((....)))))), in data set [1], the folding enthalpy was -38 kcal/mol. The Tm in data set [2] was found to be 60.7 °C.

In the case of GATCCCCAGTGGGATC ((((((....)))))), the folding enthalpy in data set [1] was -43.5 kcal/mol. Moreover, the Tm in data set [2] amounted to 59.1 °C.

Turning to GTCAGGGGAAACCCTAAC ((.((((....)))).)), in data set [1], the folding enthalpy was -14.5 kcal/mol. The Tm in data set [2] came to 29.6 °C.

Consider CGTCCGGAAACGGGTACG ((((((....)))..))), for which, in data set [1], the folding enthalpy is -25 kcal/mol. In data set [2], the Tm turned out to be 42.4 °C.

As to GATCCGAAAACGGATC ((((((....)))))), the folding enthalpy in data set [1] was -37 kcal/mol. In data set [2], the Tm turned out to be 52.6 °C.

As for GAGGTCACGAAAGTGCTC (((..(((....)))))), the folding enthalpy in data set [1] is -13.4 kcal/mol. In addition, the Tm in data set [2] came to 30.7 °C.

Consider GCGATTTCGAAAGAACGC (((..(((....)))))), for which, in data set [1], the folding enthalpy is -24.2 kcal/mol. Also, the Tm in data set [2] stood at 36.9 °C.

With GCACGCGAAAGCGCATGC ((((((....)))..))), the folding enthalpy in data set [1] was -13.6 kcal/mol. Besides, the Tm in data set [2] amounted to 43 °C.

With GATCGCAACAGCGATC ((((((....)))))), in data set [1], the folding enthalpy was -35.4 kcal/mol. In addition, the Tm in data set [2] was 69.1 °C.

For the sequence GATCCTGATTAGGATC ((((((....)))))), the folding enthalpy in data set [1] was -40.4 kcal/mol. For the same sequence, in data set [2], the Tm stood at 51.3 °C.

Take GTCAGAGGAAACTCCGAC (((.(((....))).))): in data set [1], the folding enthalpy was -25.3 kcal/mol. Moreover, the Tm in data set [2] came out at 34.7 °C.
